Experimental data reported in PMC9260726 (ACS Infectious Diseases, 2022).

Tests used:
[1] = system: SARS-CoV-2 BetaCoV/Germany/BavPat1/2020; assay type: cell-based
[2] = system: human pneumocyte-like cells; experiment: Pneumocyte-like cell MTT viability assay; assay type: cell-based; settings: 10 μM, 48 h, uninfected
In short: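 Human pneumocyte-like cells derived from H9 embryonic stem cells, used on day nine of differentiation. An uninfected duplicate set received the same drug concentrations as the antiviral set. After 48 h at 37 °C, viability was read by MTT assay. Viability was expressed as a percentage of the DMSO control, in triplicate.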

[3] = system: SARS-CoV-2 nucleoprotein and spike protein; assay type: cell-based
HeLa-hACE2 = settings: HeLa-hACE2, conditions of the antiviral assay, 16 h
SARS-CoV-2 USA-WA1/2020 = assay type: cell-based
[4] = system: VSV-G protein pseudotyped particles; assay type: cell-based, vesicular stomatitis virus
[5] = system: SARS-CoV-1 S pseudotyped particles; assay type: cell-based
SARS-CoV-2 dsRNA = assay type: cell-based
[6] = system: SARS-CoV-2 S pseudotyped particles; assay type: cell-based
[7] = system: SARS-CoV-2 BetaCoV/Germany/BavPat1/2020; assay type: cell-based; remark: listed apart in the source
Vero E6 = settings: Vero E6, conditions of the antiviral assay, 16 h
[8] = system: SARS-CoV-2 negative-stranded viral RNA; experiment: In vitro transcribed viral RNA replication assay, negative-stranded RNA RT-qPCR; assay type: cell-based
[9] = system: ocular angiogenic disease models; settings: 0.25 mg/kg; cited from earlier work
ACE2 = ACE2 immunoblot analysis in Vero E6; assay type: cell-based, monkey; settings: Vero E6, after 24 h
[10] = system: SARS-CoV-2 BetaCoV/Germany/BavPat1/2020; experiment: Time-of-addition assay in Vero CCL81, plaque assay; assay type: cell-based
Vero CCL81 cells = settings: 1 μM, 18 h
SARS-CoV-2 = settings: COVID-19 patients; cited from earlier work
[11] = system: SARS-CoV-2 BetaCoV/Germany/BavPat1/2020; assay type: cell-based; settings: effect only at 10 μM, less potent than Apra S4

Compound: CCC(CC)COC(=O)[C@H](C)N[P@](=O)(OC[C@H]1O[C@@](C#N)(c2ccc3c(N)ncnn23)[C@H](O)[C@@H]1O)Oc1ccccc1 [remdesivir, reference compound]
- SARS-CoV-2 multicycle growth [1]: less potent
- cytotoxicity in pneumocyte-like cells [2]: No cytotoxicity

Compound: CC[C@H](C)[C@H]1C(=O)N2CCC[C@H]2C(=O)O[C@H](C(C)(C)C)C[C@@H](C)C[C@H](O)[C@H](C)C2=N[C@@H](CCC(=O)N[C@@H](Cc3ccc(OC)cc3)C(=O)N(C)[C@@H](C)C(=O)N1C)CS2 [Apra S4, apratoxin S4]
- SARS-CoV-2 multicycle growth [1]: strongly reduced
- virus titers ([1]; […], below limit of detection): < 100 PFU/mL
- nucleoprotein signal intensity in infected cells [3]: increased
- number of infected cells (N or S positive) [3]: significantly reduced number of infected cells
- spike protein staining intensity in infected cells [3]: significantly reduced
- viral protein expression at the cell surface (nucleoprotein and spike) [3]: inhibitory effect of Apra S4 was even more pronounced
- cytotoxicity (HeLa-hACE2): Cytotoxicity was not observed
- viral replication in human pneumocyte-like cells (SARS-CoV-2 USA-WA1/2020): significantly decreased viral replication
- VSV-G-mediated entry [4]: None of the compounds impacted
- viral entry of SARS-CoV-1 S pseudotyped particles (luciferase) [5]: slightly enhanced infection
- dsRNA intermediates in infected cells (SARS-CoV-2 dsRNA): strongly reduced
- cytotoxicity in pneumocyte-like cells [2]: No cytotoxicity
- viral entry of SARS-CoV-2 S pseudotyped particles (luciferase) [6]: slightly enhanced infection
- cytotoxic effect (WST-8) (Vero E6 cells): No cytotoxic effect was observed
- reduction in infectious virus titers in the supernatant [7]: more than 100 fold
- cytotoxicity (Vero E6): Cytotoxicity was not observed
- negative-strand viral RNA [8]: reduced the negative-strand RNA
- efficacy in ocular angiogenic disease models in vivo [9]: exquisite efficacy
- toxicity in ocular angiogenic disease models in vivo [9]: without toxicity or histological abnormalities
- concentration giving decreased ACE2 protein levels (ACE2): ≥ 1 µM
- antiviral activity by time of addition [10]: did not lose its antiviral activity even if added 2 h after infection
- cytotoxic effects (CellTiter-Glo) (Vero CCL81 cells): not due to cytotoxic effects

Compound: Cc1cccc(/C=N/Nc2cc(N3CCOCC3)nc(OCCc3ccccn3)n2)c1 [Apilimod, apilimod, reference compound]
- VSV-G-mediated entry [4]: None of the compounds impacted
- viral entry of SARS-CoV-1 S pseudotyped particles (luciferase) [5]: inhibited viral entry
- viral entry of SARS-CoV-2 S pseudotyped particles (luciferase) [6]: inhibited viral entry
- cytotoxic effect (WST-8) (Vero E6 cells): No cytotoxic effect was observed

Compound: CC(C)C(=O)OC[C@H]1O[C@@H](n2ccc(NO)nc2=O)[C@H](O)[C@@H]1O [molnupiravir]
- reduction of the rate of hospitalizations and death (SARS-CoV-2): 30%

Compound: CC1(C)C(N(O)C(=O)Nc2ccc(Cl)cc2)N(c2ccc(Cl)cc2)C(=O)N1CC(=O)N/N=C/C=C/c1ccc([N+](=O)[O-])o1 (stereo not drawn) [Eeyarestatin I, eeyarestatin I]
- SARS-CoV-2 growth [11]: inhibited SARS-CoV-2 in a dose-dependent manner
